pKd: −log10 of the molar value. Where no end group is shown, it is not given here.

Data set [1] concerns the target TLR4/MD-2 complex (human) (UniProt O00206). Kind of data set: SPR.
The test system of the next data set is RAW 264.7 cells. As to the kind of experiment: Cytotoxicity, WST-8 assay. It is filed as cell-based. To be noted: 24 h. For orientation: Tetrazolium dyes change colour on reduction, which living cells bring about.
Data set [2] addresses T1, MD-2 (Homo sapiens, UniProt Q9Y6Y9).
T1 sequence (Q9Y6Y9 19-160): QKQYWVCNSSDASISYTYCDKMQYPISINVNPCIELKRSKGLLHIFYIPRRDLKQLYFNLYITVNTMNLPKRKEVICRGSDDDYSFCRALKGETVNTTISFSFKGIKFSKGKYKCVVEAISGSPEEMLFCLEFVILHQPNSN
As to the kind of experiment: SPR binding to MD-2. (In general: Surface plasmon resonance follows binding to a sensor surface in real time, without labels.)

In another data set the test system is ICR mice. As to the kind of experiment: In vivo toxicity. The following applies: for kidney histology, in words: 20 mg/kg, two doses for 3 d, hematoxylin and eosin. The procedure, abridged:
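Female ICR mice, n = 5 per group, received test compound i.p. at a low (5 mg/kg/day for 5 d) or high (20 mg/kg twice per day for 3 d) regimen. Serum creatinine, AST and ALT were measured and compared with controls by one-way ANOVA with Dunnett's test; mean ± SEM.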

A further data set has as its target TLR4/MD-2 (Homo sapiens, UniProt O00206+Q9Y6Y9). As to the kind of experiment: SPR binding to TLR4/MD-2 complex.
Data set [3] deals with TLR4 (Homo sapiens, UniProt O00206). Kind of data set: SPR binding to TLR4.
For data set [4], the target named is TLR4. To be noted: read-out: binding affinity of LPS to TLR4; cited from earlier work.
Data set [5] concerns the target MD-2. To be noted: read-out: binding affinity of LPS to MD-2; cited from earlier work.
For data set [6], the system named is FITC-LPS binding to RAW 264.7 cells. As to the kind of experiment: Flow cytometry of FITC-LPS binding to RAW 264.7 cells. Type of data set: cell-based. To be noted: posttreatment with 40 μM peptide, FITC-LPS 40 μg/mL, 30 min, 4 °C; MFI. The procedure, abridged: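 RAW 264.7 cells (10⁶) were exposed under serum-free conditions at 4 °C for 30 min to test compound (40 μM) or FITC-labelled E. coli O55:B5 LPS (40 μg/mL), given before or after the other. Cells were PBS-washed and surface fluorescence was read by flow cytometry as MFI (%). Three independent experiments, mean ± SEM, one-way ANOVA with Dunnett's test.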
(In general: In flow cytometry, cells or beads pass a laser one at a time.)

For data set [7], the system named is E. coli K1-infected ICR mice. Kind of data set: E. coli K1 sepsis mouse model. Type of data set: in vivo.
Setting [8] is: 20 mg/kg i.p. twice per day for 3 d, ICR mice, n = 5.
Setting [9] is: 1 mg/kg i.p., E. coli K1 5 × 10^6 CFU/mouse, serum.

Chain of TLR4/MD-2 complex (human) (O00206 24-839, one chain of several): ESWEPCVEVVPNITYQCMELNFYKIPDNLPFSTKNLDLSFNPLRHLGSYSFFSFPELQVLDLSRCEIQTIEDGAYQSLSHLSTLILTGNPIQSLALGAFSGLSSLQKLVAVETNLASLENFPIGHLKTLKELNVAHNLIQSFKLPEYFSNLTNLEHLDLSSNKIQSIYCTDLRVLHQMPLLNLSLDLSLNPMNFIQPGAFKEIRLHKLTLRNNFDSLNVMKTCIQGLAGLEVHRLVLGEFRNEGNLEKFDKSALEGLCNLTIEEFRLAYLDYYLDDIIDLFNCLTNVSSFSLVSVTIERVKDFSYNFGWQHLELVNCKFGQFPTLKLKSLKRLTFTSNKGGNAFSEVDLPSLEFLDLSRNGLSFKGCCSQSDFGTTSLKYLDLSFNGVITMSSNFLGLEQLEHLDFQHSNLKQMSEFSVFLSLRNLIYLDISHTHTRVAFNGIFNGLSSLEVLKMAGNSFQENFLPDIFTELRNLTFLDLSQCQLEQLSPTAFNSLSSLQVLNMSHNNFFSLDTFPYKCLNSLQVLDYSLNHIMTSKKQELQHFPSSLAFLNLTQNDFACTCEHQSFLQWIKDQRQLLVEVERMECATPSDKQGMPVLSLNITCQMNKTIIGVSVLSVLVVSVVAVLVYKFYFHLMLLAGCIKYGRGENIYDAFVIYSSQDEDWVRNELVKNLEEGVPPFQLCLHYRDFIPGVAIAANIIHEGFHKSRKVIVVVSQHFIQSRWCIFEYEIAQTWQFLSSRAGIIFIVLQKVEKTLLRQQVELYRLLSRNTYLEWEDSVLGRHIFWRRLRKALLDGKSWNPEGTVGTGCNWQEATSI
Chain of TLR4/MD-2 (O00206 24-631 limits assumed): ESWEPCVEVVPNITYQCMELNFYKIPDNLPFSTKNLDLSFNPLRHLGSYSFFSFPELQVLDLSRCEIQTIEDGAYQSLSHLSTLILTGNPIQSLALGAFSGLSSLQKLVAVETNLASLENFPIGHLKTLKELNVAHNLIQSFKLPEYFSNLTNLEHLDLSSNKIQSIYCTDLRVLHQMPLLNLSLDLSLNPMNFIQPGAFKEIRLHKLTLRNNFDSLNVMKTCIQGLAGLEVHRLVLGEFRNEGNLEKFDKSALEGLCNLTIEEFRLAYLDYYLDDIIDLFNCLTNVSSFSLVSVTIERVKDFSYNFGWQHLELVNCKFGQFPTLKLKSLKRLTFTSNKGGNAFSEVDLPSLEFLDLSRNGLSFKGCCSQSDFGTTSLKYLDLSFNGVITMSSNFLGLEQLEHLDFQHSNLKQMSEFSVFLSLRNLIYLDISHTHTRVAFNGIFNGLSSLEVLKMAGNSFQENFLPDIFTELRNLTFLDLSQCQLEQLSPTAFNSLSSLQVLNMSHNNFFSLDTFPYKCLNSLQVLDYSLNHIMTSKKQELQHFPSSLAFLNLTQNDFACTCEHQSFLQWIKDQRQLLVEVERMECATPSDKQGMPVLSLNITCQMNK
Chain of TLR4/MD-2 (Q9Y6Y9 17-160 limits assumed): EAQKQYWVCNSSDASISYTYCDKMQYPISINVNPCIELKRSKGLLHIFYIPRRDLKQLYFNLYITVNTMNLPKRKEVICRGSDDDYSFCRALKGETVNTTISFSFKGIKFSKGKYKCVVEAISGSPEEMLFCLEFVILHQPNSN
Chain of TLR4 (Homo sapiens, UniProt O00206) (O00206 24-839): as the sequence (O00206 24-839, one chain of several) above

In data set [1], papiliocin (peptide) registered a koff of 0.0141 s⁻¹ and a kon of 3850 M⁻¹ s⁻¹.

In data set [1], papiliocin P24G (peptide) registered a fold lower affinity compared to papiliocin of 10 fold.

Consider “RWKIFKKIEKVGRNVRDGIIKAGPAVAVVGQAATVVK-NH2 [Papiliocin]”, for which the cell survival rate in the data set with RAW 264.7 cells (50 μM peptide) is reported as 100%; in the data set on RAW 264.7 cells (100 μM peptide) it was 78.0%. Besides, the values for the pKd on MD-2 [2], at TLR4/MD-2 and on TLR4 [3] were 5.96, 5.43 and 6.39, respectively. The “change in creatinine level compared to the control, in words” value in the data set with ICR mice (5 mg/kg/day for 5 d and 20 mg/kg twice per day for 3 d, i.p.) is “neither lower dose of PMB nor any dose of papiliocin induced any aberrant changes in creatine level”. For the same substance, the “kidney histology, in words” value with ICR mice was “did not show any signs of morphology changes in the kidneys”. For the same substance, the kon at TLR4/MD-2 (read-out: association rate, TLR4/MD-2 complex) stood at 3850 M⁻¹ s⁻¹. For the same substance, the koff on TLR4/MD-2 (read-out: dissociation rate, TLR4/MD-2 complex) was found to be 0.0141 s⁻¹.

Consider papiliocin G23P (peptide), for which, in data set [1], the fold lower affinity compared to papiliocin was 100 fold.

Consider lipopolysaccharide [LPS], for which the pKd on TLR4 [4] is 4.85; on MD-2 [5], 5.06.

Polymyxin B [PMB] registered a cell survival rate with RAW 264.7 cells (50 μM peptide) of 30.6%. This substance showed a cell survival rate with RAW 264.7 cells (100 μM peptide) of 15.5%. Further, in the data set with ICR mice (setting [8]), the “elevation of blood urea nitrogen (BUN) level” value came to 26.6%, the “elevation of serum creatinine level” value worked out at 37.1%, the “increase of ALT level” value was determined as 30.6% and the “increase of AST level” value was 17.8%. The “kidney histology, in words” value with ICR mice is “notable kidney damage”. For the same substance, the “competitive displacement of prebound LPS on RAW 264.7 cells” value in data set [6] is on record as “no competitive impact”. For the same substance, in data set [7] (1 mg/kg i.p., E. coli K1 5 × 10^6 CFU/mouse, 16 h later, n = 5), the “reduction of endotoxin levels” value was 34.6%. Also, in data set [7] (setting [9]), the “ALT level reduced to” value amounted to 19.4%, the “AST level reduced to” value was 25.7% and the “BUN level reduced to” value amounted to 16.7%. For the same substance, in data set [7] (1 mg/kg, compared to E. coli K1–infected control mice, ELISA), the “serum and lung tissue levels of TNF-α and IL-6, in words” value is given as “significantly reduced”. Besides, in data set [7] (1 mg/kg, hematoxylin and eosin, neutrophil infiltration), the “lung tissue histology, in words” value is “significantly protected against lung damage”.
